One assay concerns the target Butyrylcholinesterase (Rattus norvegicus, UniProt Q9JKC1). Nature of the assay: Inhibition of rat serum BuChE by Ellman's method.
Assay [1] concerns the target T1, Amyloid-beta precursor protein (Homo sapiens, UniProt P05067). Nature of the assay: Inhibition of self-induced amyloid beta (1 to 42) (unknown origin) aggregation by T-fluorescence assay relative to control. A digest of the protocol: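 IC50 by ThT fluorescence (excitation 446 nm, emission 490 nm). Computed only where inhibition of self-induced Aβ1-42 aggregation at 25 μM exceeded 90%. Triplicate; mean of three independent experiments.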

A short description of assay [2]: Antioxidant activity of compound assessed as trolox equivalent antioxidant capacity by ORAC-FL assay. It counts as functional.
For assay [3], the target named is T1, Amyloid-beta precursor protein. The assay can be described thus: Disaggregation of Cu2+ induced amyloid beta (1 to 42 residues) (unknown origin) aggregation at 25 uM by thioflavin-T fluorescence method relative to control.
Assay [4] has the same target. Nature of the assay: Inhibition of Cu2+ induced amyloid beta (1 to 42 residues) (unknown origin) aggregation at 25 uM by thioflavin-T fluorescence method relative to control.
Assay [5] addresses Acetylcholinesterase (Electrophorus electricus, UniProt O42275). The assay can be described thus: Inhibition of electric eel AChE using acetylthiocholine iodide as substrate by Ellman's method.
The next assay is filed under the species Homo sapiens. The assay can be described thus: Selectivity index, ratio of IC50 for recombinant human MAO-A to IC50 for recombinant human MAO-B. In a few lines: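 Selectivity index taken as IC50(hMAO-A)/IC50(hMAO-B). IC50 values are mean ± SEM from three experiments.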
In assay [6] the target is T2, Amine oxidase [flavin-containing] A (Homo sapiens, UniProt P21397).
T2 sequence (P21397 whole entry): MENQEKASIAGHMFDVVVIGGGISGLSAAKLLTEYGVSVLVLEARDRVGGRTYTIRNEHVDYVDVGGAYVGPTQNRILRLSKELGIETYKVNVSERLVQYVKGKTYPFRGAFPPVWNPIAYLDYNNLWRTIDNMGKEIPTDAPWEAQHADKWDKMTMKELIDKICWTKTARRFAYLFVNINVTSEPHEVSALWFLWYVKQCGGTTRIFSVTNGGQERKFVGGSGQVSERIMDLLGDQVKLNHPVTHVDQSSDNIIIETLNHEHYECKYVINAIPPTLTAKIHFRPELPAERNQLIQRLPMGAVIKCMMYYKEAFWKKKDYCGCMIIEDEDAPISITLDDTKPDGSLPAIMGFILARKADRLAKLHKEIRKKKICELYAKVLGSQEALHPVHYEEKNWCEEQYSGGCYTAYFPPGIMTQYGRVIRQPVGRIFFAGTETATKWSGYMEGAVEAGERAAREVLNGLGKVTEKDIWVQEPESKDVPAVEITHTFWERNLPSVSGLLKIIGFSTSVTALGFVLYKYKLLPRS
The assay can be described thus: Inhibition of human recombinant MAO-A by multimode plate reader assay.

Assay [7] addresses T3, Amine oxidase [flavin-containing] B (Homo sapiens, UniProt P27338).
T3 sequence (P27338 whole entry): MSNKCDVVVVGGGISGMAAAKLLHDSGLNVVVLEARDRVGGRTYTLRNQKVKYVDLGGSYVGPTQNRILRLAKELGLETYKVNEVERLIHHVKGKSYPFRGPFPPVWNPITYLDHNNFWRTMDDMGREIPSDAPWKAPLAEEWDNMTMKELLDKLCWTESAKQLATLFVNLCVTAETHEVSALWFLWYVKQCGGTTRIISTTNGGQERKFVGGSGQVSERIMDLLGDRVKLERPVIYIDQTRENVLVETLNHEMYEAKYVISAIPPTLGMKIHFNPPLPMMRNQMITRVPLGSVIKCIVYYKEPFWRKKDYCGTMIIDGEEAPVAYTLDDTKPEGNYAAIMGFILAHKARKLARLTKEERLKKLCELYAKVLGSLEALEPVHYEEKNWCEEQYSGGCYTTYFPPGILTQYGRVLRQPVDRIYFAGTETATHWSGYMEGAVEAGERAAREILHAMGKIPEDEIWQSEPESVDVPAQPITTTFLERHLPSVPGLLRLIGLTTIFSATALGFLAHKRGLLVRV
Nature of the assay: Inhibition of human recombinant MAO-B by multimode plate reader assay.

For assay [8], the target named is T1, Amyloid-beta precursor protein. Nature of the assay: Disaggregation of self-induced amyloid beta (1 to 42) (unknown origin) at 25 uM measured by Thioflavin T based fluorometric assay relative to control.
Assay [9] has as its target T4, Acetylcholinesterase (Rattus norvegicus, UniProt P37136).
T4 sequence (P37136 whole entry): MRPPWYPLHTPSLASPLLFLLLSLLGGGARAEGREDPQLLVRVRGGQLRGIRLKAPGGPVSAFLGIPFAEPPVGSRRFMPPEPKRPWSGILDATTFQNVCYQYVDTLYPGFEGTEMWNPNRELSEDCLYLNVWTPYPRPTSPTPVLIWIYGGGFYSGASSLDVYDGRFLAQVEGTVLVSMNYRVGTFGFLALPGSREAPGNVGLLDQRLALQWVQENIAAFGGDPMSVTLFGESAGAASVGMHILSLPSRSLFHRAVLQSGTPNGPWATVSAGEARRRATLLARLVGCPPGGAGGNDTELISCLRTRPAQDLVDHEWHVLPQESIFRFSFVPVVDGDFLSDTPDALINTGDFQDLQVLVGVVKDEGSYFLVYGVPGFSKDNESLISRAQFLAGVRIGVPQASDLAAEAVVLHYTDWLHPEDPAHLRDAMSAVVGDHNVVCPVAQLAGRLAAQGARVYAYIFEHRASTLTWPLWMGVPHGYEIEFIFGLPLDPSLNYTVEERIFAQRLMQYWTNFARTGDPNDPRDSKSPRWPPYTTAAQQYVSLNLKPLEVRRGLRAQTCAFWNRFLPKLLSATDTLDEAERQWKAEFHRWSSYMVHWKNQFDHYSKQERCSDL
Nature of the assay: Inhibition of rat cortex homogenate acetylcholinesterase by Ellman's method.

The target of assay [10] is T1, Amyloid-beta precursor protein. Nature of the assay: Inhibition of self-induced amyloid beta (1 to 42) (unknown origin) aggregation at 25 uM by T-fluorescence assay relative to control. In a few lines: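 Self-induced Aβ1-42 aggregation measured by ThT fluorescence, excitation 446 nm and emission 490 nm. Compound and Aβ1-42 each at 25 μM. Run in triplicate. Values are mean of three independent experiments.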

Bounds are passed on as bounds.

This is an account of results in ChEMBL document CHEMBL4813970, “Design, synthesis and evaluation of novel dimethylamino chalcone-O-alkylamines derivatives as potential multifunctional agents against Alzheimer's disease” (Eur J Med Chem, 2021).

T1 sequence (P05067 whole entry): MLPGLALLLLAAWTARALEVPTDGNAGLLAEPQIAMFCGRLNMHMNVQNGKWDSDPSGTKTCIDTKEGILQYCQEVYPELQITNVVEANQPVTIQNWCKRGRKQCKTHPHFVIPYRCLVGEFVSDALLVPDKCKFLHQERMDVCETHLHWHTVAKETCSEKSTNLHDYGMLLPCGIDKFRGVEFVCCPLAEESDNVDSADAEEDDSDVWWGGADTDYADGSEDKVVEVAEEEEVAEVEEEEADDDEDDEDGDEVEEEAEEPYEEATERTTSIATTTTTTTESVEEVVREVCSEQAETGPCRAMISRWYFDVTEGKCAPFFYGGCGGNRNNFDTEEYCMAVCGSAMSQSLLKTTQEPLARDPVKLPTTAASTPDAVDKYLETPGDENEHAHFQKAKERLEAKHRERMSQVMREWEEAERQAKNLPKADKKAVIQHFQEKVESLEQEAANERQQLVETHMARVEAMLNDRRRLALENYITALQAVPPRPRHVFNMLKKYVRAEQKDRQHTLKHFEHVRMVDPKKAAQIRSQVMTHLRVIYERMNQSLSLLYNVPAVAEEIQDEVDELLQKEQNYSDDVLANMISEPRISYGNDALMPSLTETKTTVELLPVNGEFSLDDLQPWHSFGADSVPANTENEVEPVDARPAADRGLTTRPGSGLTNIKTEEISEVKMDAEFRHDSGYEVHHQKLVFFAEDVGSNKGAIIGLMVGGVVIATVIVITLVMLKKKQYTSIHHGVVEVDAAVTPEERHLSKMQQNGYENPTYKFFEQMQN
Sequence of Acetylcholinesterase (Electrophorus electricus, UniProt O42275) (O42275 whole entry): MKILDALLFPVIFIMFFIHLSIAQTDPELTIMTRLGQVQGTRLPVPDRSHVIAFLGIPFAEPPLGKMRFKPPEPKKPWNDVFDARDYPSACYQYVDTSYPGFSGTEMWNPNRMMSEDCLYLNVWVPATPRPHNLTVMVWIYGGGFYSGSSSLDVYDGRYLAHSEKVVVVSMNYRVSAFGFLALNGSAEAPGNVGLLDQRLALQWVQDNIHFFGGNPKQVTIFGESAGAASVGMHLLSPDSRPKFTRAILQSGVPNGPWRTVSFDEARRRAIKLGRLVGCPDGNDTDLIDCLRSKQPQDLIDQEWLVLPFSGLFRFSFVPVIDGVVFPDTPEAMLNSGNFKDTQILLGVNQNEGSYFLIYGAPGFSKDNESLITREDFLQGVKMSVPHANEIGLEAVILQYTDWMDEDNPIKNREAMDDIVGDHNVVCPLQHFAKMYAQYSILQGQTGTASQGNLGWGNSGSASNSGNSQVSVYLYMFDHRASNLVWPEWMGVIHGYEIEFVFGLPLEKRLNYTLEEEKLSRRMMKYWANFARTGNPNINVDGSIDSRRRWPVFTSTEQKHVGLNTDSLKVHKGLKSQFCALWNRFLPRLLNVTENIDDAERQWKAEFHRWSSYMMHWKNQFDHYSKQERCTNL
Sequence of Butyrylcholinesterase (Q9JKC1 whole entry): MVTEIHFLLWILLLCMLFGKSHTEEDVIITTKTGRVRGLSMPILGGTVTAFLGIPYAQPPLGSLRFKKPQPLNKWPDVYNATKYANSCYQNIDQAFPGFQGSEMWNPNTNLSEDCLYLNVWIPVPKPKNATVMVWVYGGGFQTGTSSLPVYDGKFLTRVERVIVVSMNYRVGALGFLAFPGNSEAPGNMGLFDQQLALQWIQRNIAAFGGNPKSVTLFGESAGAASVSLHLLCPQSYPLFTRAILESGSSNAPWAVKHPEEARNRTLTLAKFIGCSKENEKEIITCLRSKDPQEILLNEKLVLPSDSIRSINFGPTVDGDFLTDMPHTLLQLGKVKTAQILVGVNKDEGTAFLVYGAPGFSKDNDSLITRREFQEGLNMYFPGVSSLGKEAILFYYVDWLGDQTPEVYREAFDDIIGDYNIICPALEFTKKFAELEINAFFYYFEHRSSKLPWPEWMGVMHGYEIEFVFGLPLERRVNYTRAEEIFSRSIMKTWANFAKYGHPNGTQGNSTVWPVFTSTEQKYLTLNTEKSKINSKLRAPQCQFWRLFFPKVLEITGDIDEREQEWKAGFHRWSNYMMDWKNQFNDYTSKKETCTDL

In the case of `CCN(CCCCOc1ccc(C(=O)/C=C/c2ccc(N(C)C)cc2)c(O)c1)Cc1ccc(N(C)C)cc1`, the 50% inhibitory concentration (IC50) against Butyrylcholinesterase stood at 68.9 µM; in [1] (read-out: IC50), 2.1 µM; against Acetylcholinesterase [5] it was 1.96 µM; in assay [6], 17.2 µM; in assay [7], 2.4 µM; against Acetylcholinesterase [9], 1.35 µM. Also, the Activity in assay [2] was 1.5; in [3] it was 78.8%; in assay [8], 91.6%. In addition, in assay [4], the inhibition worked out at 91.7%. For the same compound, in the assay filed under Homo sapiens, the Selectivity Index came to 7.2.
Regarding `CCN(CCCCCCOc1ccc(C(=O)/C=C/c2ccc(N(C)C)cc2)c(O)c1)Cc1ccccc1`, the IC50 was over 500 µM against Butyrylcholinesterase; 3.17 µM in assay [1] (read-out: IC50); 3.59 µM on Acetylcholinesterase [5]; 31.6 µM in [6]; 2.1 µM in assay [7]; 4 µM on Acetylcholinesterase [9]. The Activity in assay [2] came out at 1.4; in [3], 88.3%; in assay [8], 84.4%. The compound further gave an inhibition in [4] of 91%. For the same compound, the Selectivity Index in the assay filed under Homo sapiens amounted to 15.
Turning to `CCN(CCCCCCOc1ccc(C(=O)/C=C/c2ccc(N(C)C)cc2)c(O)c1)Cc1ccccc1N(C)C`, the concentration for half-maximal inhibition (IC50) came out at 422 µM against Butyrylcholinesterase; 1.03 µM in [1] (read-out: IC50); 2.44 µM against Acetylcholinesterase [5]; 37.8 µM in assay [6]; 2.1 µM in [7]; 0.31 µM on Acetylcholinesterase [9]. For the same compound, the Activity came to 2 in assay [2], 83.4% in [3] and 87.9% in [8]. In addition, the inhibition in [4] was determined as 96.5%. For the same compound, the Selectivity Index in the assay listed under Homo sapiens is 18.
Turning to `CCN(CCCCCCOc1ccc(C(=O)/C=C/c2ccc(N(C)C)cc2)c(O)c1)Cc1ccc(N(C)C)cc1`, the IC50 at Butyrylcholinesterase was over 500 µM; in [1] (read-out: IC50) it was 1.38 µM; on Acetylcholinesterase [5], 7.95 µM; in assay [6], 53.6 µM; in [7], 2.3 µM; at Acetylcholinesterase [9], 1.37 µM. Also, the Activity in [2] came out at 1.4; in assay [3], 84.4%; in [8] it was 95%. The inhibition in [4] was 95.6%. For the same compound, in the assay listed under Homo sapiens, the Selectivity Index was 23.3.
As for `CCN(CCCCCCOc1ccc(C(=O)/C=C/c2ccc(N(C)C)cc2)c(O)c1)Cc1ccccc1OC`, the concentration for half-maximal inhibition (IC50) against Butyrylcholinesterase is over 500 µM; in [1] (read-out: IC50) it was 1.49 µM; on Acetylcholinesterase [5], 5.17 µM; in [6], 54.3 µM; in assay [7] it was 0.7 µM; at Acetylcholinesterase [9], 0.56 µM. The Activity in assay [2] is 1.4; in [3], 85.6%; in assay [8] it was 92.6%. In [4], this compound registered an inhibition of 93.2%. For the same compound, in the assay filed under Homo sapiens, the Selectivity Index was 77.6.
For the compound `COc1cc2c(cc1OC)C(=O)C(CC1CCN(Cc3ccccc3)CC1)C2` (centres undefined) [DONEPEZIL], in [1], the IC50 entry is “Not Active”.
`CCN(CCCCOc1ccc(/C=C/C(=O)c2ccc(N(C)C)cc2O)cc1)Cc1ccccc1N(C)C`: the IC50 was over 500 µM on Butyrylcholinesterase, 3.02 µM against Acetylcholinesterase [5], 12.3 µM in assay [6] and 4.3 µM in assay [7]. Moreover, the Activity in [2] stood at 1.5. This compound also gave an inhibition in assay [10] of 75.8%. In addition, the Selectivity Index in the assay filed under Homo sapiens stood at 2.9.
On to `CCN(CCCOc1ccc(C(=O)/C=C/c2ccc(N(C)C)cc2)c(O)c1)Cc1ccccc1`, for which the concentration for half-maximal inhibition (IC50) was over 500 µM on Butyrylcholinesterase; 1.68 µM in assay [1] (read-out: IC50); 5.06 µM against Acetylcholinesterase [5]; 82.6 µM in assay [6]; 13.1 µM in [7]; 1.44 µM against Acetylcholinesterase [9]. The Activity in assay [2] turned out to be 1.6; in assay [3] it was 73.8%; in [8] it was 97.5%. Also, the inhibition in assay [4] was determined as 91.9%. In addition, in the assay listed under Homo sapiens, the Selectivity Index worked out at 6.3.
Consider `CCN(CCCOc1ccc(C(=O)/C=C/c2ccc(N(C)C)cc2)c(O)c1)Cc1ccccc1OC`, for which the IC50 against Butyrylcholinesterase was over 500 µM; in [1] (read-out: IC50), 3.56 µM; on Acetylcholinesterase [5] it was 5.3 µM; in [6] it was 26.3 µM; in [7], 10.8 µM; against Acetylcholinesterase [9] it was 0.63 µM. The Activity in assay [2] is 1.5; in assay [3], 74.8%; in assay [8], 98.1%. Moreover, the inhibition in assay [4] is 95.2%. The Selectivity Index in the assay listed under Homo sapiens was determined as 2.4.
Take `CCN(CCCOc1ccc(C(=O)/C=C/c2ccc(N(C)C)cc2)c(O)c1)Cc1ccccc1N(C)C`: the concentration for half-maximal inhibition (IC50) against Butyrylcholinesterase is 339 µM; in assay [1] (read-out: IC50), 1.27 µM; against Acetylcholinesterase [5] it was 1.59 µM; in [6], 23.6 µM; in assay [7], 3.2 µM; on Acetylcholinesterase [9], 0.21 µM. For the same compound, the Activity came out at 2.1 in assay [2], 89.5% in assay [3] and 96.6% in assay [8]. In addition, in assay [4], the inhibition was 94.8%. In the assay listed under Homo sapiens, the Selectivity Index was found to be 7.4.
For `CCN(CCCCOc1ccc(C(=O)/C=C/c2ccc(N(C)C)cc2)c(O)c1)Cc1ccccc1`, the concentration for half-maximal inhibition (IC50) against Butyrylcholinesterase worked out at 202 µM; in assay [1] (read-out: IC50), 3.78 µM; at Acetylcholinesterase [5], 4.3 µM; in assay [6], 77.3 µM; in assay [7], 8.9 µM; on Acetylcholinesterase [9] it was 1.39 µM. Moreover, the Activity in assay [2] came out at 1.5; in assay [3] it was 82.1%; in assay [8], 97.2%. This compound also had an inhibition in [4] of 93.9%. For the same compound, in the assay filed under Homo sapiens, the Selectivity Index was 8.7.
Take `CCN(CCCCOc1ccc(C(=O)/C=C/c2ccc(N(C)C)cc2)c(O)c1)Cc1ccccc1OC`: the half-maximal inhibitory concentration (IC50) against Butyrylcholinesterase was over 500 µM; in [1] (read-out: IC50), 1.48 µM; against Acetylcholinesterase [5], 4.12 µM; in [6], 27.5 µM; in assay [7] it was 1.1 µM; against Acetylcholinesterase [9], 0.65 µM. In addition, the results for the Activity in assay [2], in assay [3] and in assay [8] were 1.4, 73% and 99.7%, respectively. The inhibition in assay [4] amounted to 91.9%. For the same compound, the Selectivity Index in the assay listed under Homo sapiens turned out to be 25.
As for `CCN(CCCOc1ccc(C(=O)/C=C/c2ccc(N(C)C)cc2)c(O)c1)Cc1ccc(N(C)C)cc1`, the IC50 against Butyrylcholinesterase was over 500 µM; in [1] (read-out: IC50), 1.32 µM; on Acetylcholinesterase [5], 6.21 µM; in assay [6], 57.5 µM; in assay [7], 13.7 µM; at Acetylcholinesterase [9], 2.47 µM. Moreover, the Activity in [2] is 1.3; in [3], 77.6%; in [8], 73.7%. This compound also showed an inhibition in assay [4] of 95%. In the assay listed under Homo sapiens, the Selectivity Index is 4.2.
